In ChEMBL document CHEMBL1811864 (Bioorg Med Chem, 2011):

Tests used:
[1] = biological target: T1, Transcriptional activator protein LasR (Pseudomonas aeruginosa (strain ATCC 15692 / PAO1 / 1C / PRS 101 / LMG12228)) (UniProt P25084); test: Antagonist activity at Pseudomonas aeruginosa PAO1 MW1 (pUM15) LasR assessed as inhibition of OdDHL-induced quorum sensing activation at 10 uM after 8 hrs by […] relative to untreated control; type: functional
T1 sequence (whole entry): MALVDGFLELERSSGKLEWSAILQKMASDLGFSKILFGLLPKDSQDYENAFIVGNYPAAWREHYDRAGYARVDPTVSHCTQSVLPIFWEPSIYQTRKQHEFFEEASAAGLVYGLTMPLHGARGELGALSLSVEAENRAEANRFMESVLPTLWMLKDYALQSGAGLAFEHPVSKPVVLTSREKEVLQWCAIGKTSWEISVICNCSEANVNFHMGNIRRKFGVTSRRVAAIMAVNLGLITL
Outline: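 P. aeruginosa PAO1 MW1 (pUM15) lacks functional LasI and carries a LasR-responsive promoter driving YFP, so fluorescence is the read-out. Compounds were tested at 10 µM. […] Background from wells with no compound or AHL was subtracted. Assays were done in triplicate.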

[2] = tested on: Escherichia coli DH5[alpha]; test: Antagonist activity at Escherichia coli DH5alpha (pJN105L + pSC11) LasR assessed as inhibition of OdDHL-induced quorum sensing activation at 10 uM after 8 hrs by beta-galactosidase reporter gene assay relative to untreated control; type: functional
[3] = tested on: Escherichia coli DH5[alpha]; test: Agonist activity at Escherichia coli DH5alpha (pJN105L + pSC11) LasR at 10 uM after 8 hrs by beta-galactosidase reporter gene assay relative to OdDHL; type: functional
[4] = Antagonist activity at Escherichia coli DH5alpha (pJN105L + pSC11) LasR assessed as inhibition of OdDHL-induced quorum sensing activation after 8 hrs by beta-galactosidase reporter gene assay; type: functional, Escherichia coli DH5[alpha]
[5] = biological target: T2, Transcriptional activator protein LuxR (Aliivibrio fischeri) (UniProt P12746); test: Antagonist activity at Vibrio fischeri ESI 114 (delta-LuxI) LuxR assessed as inhibition of […]-induced quorum sensing activation at 10 uM after 8 hrs by […] relative to untreated control; type: functional
T2 sequence (whole entry): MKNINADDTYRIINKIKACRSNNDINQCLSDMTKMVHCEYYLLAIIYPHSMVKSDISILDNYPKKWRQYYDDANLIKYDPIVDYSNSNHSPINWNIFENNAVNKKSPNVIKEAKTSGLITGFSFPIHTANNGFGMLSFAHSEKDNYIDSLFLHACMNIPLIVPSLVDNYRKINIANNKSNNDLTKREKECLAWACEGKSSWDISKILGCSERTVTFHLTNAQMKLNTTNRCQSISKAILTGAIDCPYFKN

[6] = biological target: T2, Transcriptional activator protein LuxR (Aliivibrio fischeri); test: Agonist activity at Vibrio fischeri ESI 114 (delta-LuxI) LuxR at 10 uM after 8 hrs by […] relative to […]; type: functional
Outline: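 V. fischeri ESI 114 lacking LuxI synthase but keeping its native lux operon; LuxR activity read as luminescence. Compounds were screened at 10 µM alone, without native AHL. Signal was normalized to the native-ligand positive control.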

[7] = biological target: T3, Transcriptional activator protein TraR (Agrobacterium tumefaciens) (UniProt P33905); test: Antagonist activity at Agrobacterium tumefaciens WCF (pCF372) TraR assessed as inhibition of […]-induced quorum sensing activation at 10 uM after 8 hrs by beta-galactosidase reporter gene assay relative to untreated control; type: functional
T3 sequence (whole entry): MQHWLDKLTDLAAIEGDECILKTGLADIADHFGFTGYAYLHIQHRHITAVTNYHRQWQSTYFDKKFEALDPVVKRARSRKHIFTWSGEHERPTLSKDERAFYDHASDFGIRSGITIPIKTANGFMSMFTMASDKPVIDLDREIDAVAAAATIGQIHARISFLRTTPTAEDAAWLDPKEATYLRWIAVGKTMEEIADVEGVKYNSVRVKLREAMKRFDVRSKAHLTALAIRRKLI

[8] = biological target: T3, Transcriptional activator protein TraR (Agrobacterium tumefaciens); test: Agonist activity at Agrobacterium tumefaciens WCF (pCF372) TraR at 10 uM after 8 hrs by beta-galactosidase reporter gene assay relative to […]; type: functional
Pseudomonas aeruginosa = test: Growth inhibition of Pseudomonas aeruginosa PAO1 MW1 (pUM15) at 10 uM after 4 to 16 hrs; type: organism-based; settings: in vivo
Outline: (§1)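 Bacterial growth was monitored over the reporter gene assay time course (4–16 h) with compounds at 10 µM.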

Escherichia coli = test: Growth inhibition of Escherichia coli DH5alpha (pJN105L + pSC11) at 10 uM after 4 to 16 hrs; type: organism-based, DH5[alpha]; settings: in vivo; outline: as §1
Aliivibrio fischeri = test: Growth inhibition of Vibrio fischeri ESI 114 (delta-LuxI) at 10 uM after 4 to 16 hrs; type: organism-based; settings: in vivo; outline: as §1
[9] = tested on: Agrobacterium tumefaciens; test: Growth inhibition of Agrobacterium tumefaciens WCF (pCF372) at 10 uM after 4 to 16 hrs; type: organism-based; settings: in vivo; outline: as §1
[10] = biological target: T1, Transcriptional activator protein LasR (Pseudomonas aeruginosa (strain ATCC 15692 / PAO1 / 1C / PRS 101 / LMG12228)); test: Agonist activity at Pseudomonas aeruginosa PAO1 MW1 (pUM15) LasR at 10 uM after 8 hrs by YFP fluorescence reporter gene assay relative to OdDHL
[11] = biological target: T4, Transcriptional activator protein LuxR (Aliivibrio fischeri, UniProt P12746); test: Antagonist activity at Vibrio fischeri ESI 114 (delta-LuxI) LuxR assessed as inhibition of OHHL-induced quorum sensing activation after 8 hrs by […]
T4 sequence (P12746 whole entry): T2 sequence (whole entry)

[12] = biological target: T5, Transcriptional activator protein TraR (Agrobacterium tumefaciens, UniProt P33905); test: Antagonist activity at Agrobacterium tumefaciens WCF (pCF372) TraR assessed as inhibition of OOHL-induced quorum sensing activation after 8 hrs by beta-galactosidase reporter gene assay
T5 sequence (P33905 whole entry): T3 sequence (whole entry)

[13] = Agonist activity at Escherichia coli DH5alpha (pJN105L + pSC11) LasR after 8 hrs by beta-galactosidase reporter gene assay relative to OdDHL; type: functional, Escherichia coli DH5[alpha]
[14] = biological target: T4, Transcriptional activator protein LuxR; test: Agonist activity at Vibrio fischeri ESI 114 (delta-LuxI) LuxR after 8 hrs by […] relative to […]; type: functional
[15] = biological target: T5, Transcriptional activator protein TraR; test: Agonist activity at Agrobacterium tumefaciens WCF (pCF372) TraR after 8 hrs by beta-galactosidase reporter gene assay relative to OOHL
[16] = biological target: T6, Transcriptional activator protein LasR (Pseudomonas aeruginosa (strain ATCC 15692 / PAO1 / 1C / PRS 101 / LMG12228), UniProt P25084); test: Agonist activity at Pseudomonas aeruginosa PAO1 MW1 (pUM15) LasR after 8 hrs by YFP fluorescence reporter gene assay relative to OdDHL
T6 sequence (P25084 whole entry): T1 sequence (whole entry)

[17] = biological target: T6, Transcriptional activator protein LasR; test: Agonist activity at Pseudomonas aeruginosa PAO1 MW1 (pUM15) LasR assessed as quorum sensing activation after 8 hrs by […]
[18] = Hydrolytic stability of the compound in Luria-Bertani medium containing Pseudomonas aeruginosa PA01 MW1 (pUM15) assessed as half life by measuring YFP fluorescence; type: physicochemical

| SMILES | inhibition [1] | Activity [3] | inhibition [5] | Activity [6] | inhibition [7] | Activity [8] | Activity (Pseudomonas aeruginosa) | Activity (Escherichia coli) | Activity (Aliivibrio fischeri) | Activity [9] | Activity [10] | IC50 [11] | IC50 [12] | EC50 [13] | half-life [18] | also measured |
| --- | --- | --- | --- | --- | --- | --- | --- | --- | --- | --- | --- | --- | --- | --- | --- | --- |
| CCCCCCC(=O)N[C@H]1CCSC1=O | -8% | 8% | 78% | 0% | 78% | 0% | Non-toxic | Non-toxic | Non-toxic | Non-toxic | 0% | 0.31 µM | 10 µM | – | – | inhibition [2]: 78%; IC50 [4]: 0.79 µM |
| O=C(Cc1cccc([N+](=O)[O-])c1)N[C@H]1CCSC1=O | -7% | 82% | 19% | 21% | 33% | 1% | Non-toxic | Non-toxic | Non-toxic | Non-toxic | 5% | – | – | 4.1 µM | – | EC50 [14]: 11 µM |
| CCCCCC(=O)CC(=O)N[C@H]1CCSC1=O | -8% | – | 99% | 0% | – | 50% | Non-toxic | Non-toxic | Non-toxic | Non-toxic | 3% | 0.35 µM | – | – | – | EC50 [15]: 20 µM |
| CCCC(=O)CC(=O)N[C@H]1CCSC1=O | – | 96% | 62% | 0% | 93% | 1% | Non-toxic | Non-toxic | Non-toxic | Non-toxic | 76% | – | 3.2 µM | 0.13 µM | – | EC50 [16]: 13 µM; EC50 [17]: 13 µM |
| CCCCCCCCCC(=O)CC(=O)N[C@H]1CCOC1=O | – | – | – | – | – | – | – | – | – | – | – | – | – | – | 48.2 h | – |
| CCCCCCCCCC(=O)CC(=O)N[C@H]1CCSC1=O | – | 94% | 99% | 0% | 92% | 1% | Non-toxic | Non-toxic | Non-toxic | Non-toxic | 88% | 0.45 µM | – | 0.092 µM | 82.3 h | – |
